The target in experiment [1] is T1, Adenosine receptor A1 (Homo sapiens) (UniProt P30542).
T1 sequence (whole entry): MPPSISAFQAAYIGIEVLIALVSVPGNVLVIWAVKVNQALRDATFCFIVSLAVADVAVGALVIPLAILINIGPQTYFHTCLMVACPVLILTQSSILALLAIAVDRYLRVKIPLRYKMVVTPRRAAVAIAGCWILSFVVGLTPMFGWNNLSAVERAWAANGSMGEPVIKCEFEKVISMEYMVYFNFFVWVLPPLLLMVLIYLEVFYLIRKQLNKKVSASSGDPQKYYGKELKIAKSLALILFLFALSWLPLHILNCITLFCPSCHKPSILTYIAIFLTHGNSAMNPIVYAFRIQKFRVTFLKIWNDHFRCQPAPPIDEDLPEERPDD
The experiment can be described thus: Displacement of [3H]DPCPX from human cloned adenosine A1 receptor expressed in CHO cells at 10 uM. (Displacement assays read how much labelled ligand stays bound in the presence of the test substance.)

The species entered for experiment [2] is Rattus norvegicus. The experiment can be described thus: Effect on fEPSP amplitude under normoxic condition in Wistar rat cerebral ischemia model treated after 5 mins of oxygen and glucose deprivation. In kind it is functional. In short, it runs like this: (§1)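 Rat hippocampal slices, CA1 stratum radiatum fEPSP evoked by 80 µs, 0.066 Hz pulses at 30–32 °C. Drug (10 nM) given 15 min before, during and 5 min after 7-min OGD (glucose-free aCSF, 95% N2–5% CO2). Amplitude expressed as % of baseline, with recovery assessed after reperfusion in oxygenated glucose aCSF. Means ± SEM.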

Experiment [3] concerns the target T2, Adenosine receptor A3 (Homo sapiens, UniProt P0DMS8).
T2 sequence (P0DMS8 whole entry): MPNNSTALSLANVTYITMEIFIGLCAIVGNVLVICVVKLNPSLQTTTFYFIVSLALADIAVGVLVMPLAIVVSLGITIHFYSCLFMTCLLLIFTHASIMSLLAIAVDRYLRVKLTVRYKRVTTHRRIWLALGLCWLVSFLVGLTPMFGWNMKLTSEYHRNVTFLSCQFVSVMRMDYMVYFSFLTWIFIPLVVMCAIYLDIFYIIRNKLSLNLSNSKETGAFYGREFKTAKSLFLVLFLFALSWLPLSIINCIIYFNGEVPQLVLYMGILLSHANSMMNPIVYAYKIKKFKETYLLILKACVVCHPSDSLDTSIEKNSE
The experiment is described as follows: Displacement of [125I]AB-MECA from human cloned adenosine A3 receptor expressed in CHO cells. In kind it is cell-based. In short, it runs like this: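 CHO cells stably expressing hA3. IC50 by non-linear regression over five displacer concentrations in triplicate, converted to Ki by Cheng-Prusoff. Ki values are means of four assays.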

For experiment [4], the species on record is Bos taurus. The experiment can be described thus: Displacement of [3H]CGS21680 from adenosine A2A receptor in bovine brain membrane at 10 uM. The class given is cell membranes. Put shortly:
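Bovine striatal membranes, [3H]CGS 21680 (Kd 14 nM). Five displacer concentrations in triplicate, non-linear regression IC50, Cheng-Prusoff Ki, four assays. Single-point data are % inhibition at 10 µM.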

Experiment [5] deals with T3, Adenosine receptor A1 (Rattus norvegicus, UniProt P25099).
T3 sequence (P25099 whole entry): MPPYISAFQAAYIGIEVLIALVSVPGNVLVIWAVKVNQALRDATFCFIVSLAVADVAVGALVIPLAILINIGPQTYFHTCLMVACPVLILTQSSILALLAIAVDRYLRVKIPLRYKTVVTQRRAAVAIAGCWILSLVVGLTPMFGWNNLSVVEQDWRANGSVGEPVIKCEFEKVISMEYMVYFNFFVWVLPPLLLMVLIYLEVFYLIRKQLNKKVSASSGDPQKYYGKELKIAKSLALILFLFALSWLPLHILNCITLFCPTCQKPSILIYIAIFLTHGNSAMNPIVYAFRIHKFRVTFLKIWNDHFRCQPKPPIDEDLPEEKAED
The experiment can be described thus: Displacement of [3H]DPCPX from adenosine A1 receptor in Wistar rat cerebral cortex. The class given is tissue-based.

Experiment [6] concerns the target T4, Adenosine receptor A3 (Rattus norvegicus) (UniProt P28647).
T4 sequence (whole entry): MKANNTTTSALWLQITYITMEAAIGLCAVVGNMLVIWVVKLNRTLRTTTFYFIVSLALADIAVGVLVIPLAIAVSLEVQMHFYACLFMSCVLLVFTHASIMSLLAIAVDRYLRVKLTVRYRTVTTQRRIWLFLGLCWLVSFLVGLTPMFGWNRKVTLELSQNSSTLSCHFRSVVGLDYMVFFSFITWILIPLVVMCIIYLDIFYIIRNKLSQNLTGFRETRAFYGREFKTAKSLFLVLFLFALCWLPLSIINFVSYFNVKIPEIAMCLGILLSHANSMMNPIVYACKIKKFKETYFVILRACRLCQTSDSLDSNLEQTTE
The experiment can be described thus: Displacement of [3H](R)-PIA from adenosine A3 receptor in Wistar rat testis membrane at 1 uM. In kind it is cell membranes. Put shortly:
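Wistar rat testis membranes (0.1–0.2 mg protein) with 4 nM [3H](R)-PIA in 50 mM Tris/HCl pH 7.4, 1 mM EDTA, 10 mM MgCl2, plus 150 nM DPCPX to block A1 sites. Nonspecific binding defined with 15 µM (R)-PIA. Filtration, then scintillation counting. Percent inhibition at 1 µM.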

The species entered for experiment [7] is Rattus norvegicus. The experiment is described as follows: Effect on fEPSP amplitude under normoxic condition in Wistar rat cerebral ischemia model treated during oxygen and glucose deprivation. In kind it is functional. In short, it runs like this:
as §1

The species entered for experiment [8] is Rattus norvegicus. The experiment can be described thus: Inhibition of fEPSP amplitude in Wistar rat cerebral ischemia model at 10 nM treated after 7 mins of oxygen and glucose deprivation. The class given is functional. In short, it runs like this:
as §1

Experiment [9] is filed under the species Rattus norvegicus. The experiment can be described thus: Effect on anoxic depolarization in Wistar rat cerebral ischemia model assessed as delay in appearance treated before 15 mins of oxygen and glucose deprivation. In kind it is functional. Put shortly: (§2)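 Rat hippocampal slices (400 µm), submerged and superfused with oxygenated aCSF at 30–32 °C. OGD made with glucose-free, N2-gassed aCSF for 7 or 30 min. Drug applied 15 min before, during and 5 min after OGD; 10 nM, with 0.5 nM–1 µM tested in 30-min runs. Anoxic depolarization recorded in CA1 as negative d.c. shift, with peak time from OGD onset. Means ± SEM; unpaired two-tailed t test.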

For experiment [10], the species on record is Rattus norvegicus. The experiment can be described thus: Inhibition of anoxic depolarization in Wistar rat cerebral ischemia model at 10 nM treated after 7 mins of oxygen and glucose deprivation. In kind it is functional. Put shortly:
as §2

The target of experiment [11] is T5, Adenosine receptor A1 (Bos taurus, UniProt P28190).
T5 sequence (P28190 whole entry): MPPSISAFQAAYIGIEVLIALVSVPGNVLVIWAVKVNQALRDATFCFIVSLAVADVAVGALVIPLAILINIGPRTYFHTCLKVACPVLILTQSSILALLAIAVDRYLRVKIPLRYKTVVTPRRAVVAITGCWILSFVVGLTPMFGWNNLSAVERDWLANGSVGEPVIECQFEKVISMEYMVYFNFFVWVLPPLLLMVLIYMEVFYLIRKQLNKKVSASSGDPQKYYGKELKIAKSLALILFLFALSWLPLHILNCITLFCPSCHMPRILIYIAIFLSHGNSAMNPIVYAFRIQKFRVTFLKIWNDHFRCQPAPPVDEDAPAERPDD
The experiment can be described thus: Displacement of [3H]DPCPX from adenosine A1 receptor in bovine brain membrane.

Experiment [12] addresses T2, Adenosine receptor A3. The experiment is described as follows: Antagonist activity at human […] expressed in CHO cells assessed as inhibition of NECA-induced cAMP accumulation. In kind it is functional, cell-based. Put shortly:
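hA3-transfected CHO cells (~60,000/well, 48 h) preincubated 15 min at 37 °C with Ro 20-1724 (20 µM) and adenosine deaminase (1 U/mL). Compound (1 nM–10 µM, 15 min) added, then 100 nM NECA against 1 µM forskolin-stimulated cAMP. Stopped with 0.4 N HCl. cAMP measured by [3H]cAMP competitive binding-protein assay. Sigmoid non-linear regression; three separate experiments.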
(In general: cAMP levels reflect the balance of adenylyl cyclase and phosphodiesterase activity.)

The species named for experiment [13] is Rattus norvegicus. The experiment can be described thus: Effect on anoxic depolarization in Wistar rat cerebral ischemia model assessed as delay in appearance treated during oxygen and glucose deprivation. The class given is functional. In short, it runs like this: as §2
Experiment [14] is filed under the species Rattus norvegicus. The experiment can be described thus: Effect on fEPSP amplitude under normoxic condition in Wistar rat cerebral ischemia model treated before 15 mins of oxygen and glucose deprivation. In kind it is functional. In short, it runs like this:
as §1

Experiment [15] addresses Adenosine receptor A2a (Homo sapiens, UniProt P29274). The experiment is described as follows: Displacement of [125I]NECA from human adenosine A2A receptor expressed in CHO cells at 10uM. The settings on record: in the assay text read “[3H]NECA” for “[125I]NECA”. The class given is cell-based. In short, it runs like this: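 hA2A stably expressed in CHO cells. Radioligand [3H]NECA (Kd 30 nM). Percentage inhibition of specific binding measured at 10 µM.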

The source made the active and inactive calls. The rule behind the calls is not given here.

Chain of Adenosine receptor A2a (P29274 whole entry): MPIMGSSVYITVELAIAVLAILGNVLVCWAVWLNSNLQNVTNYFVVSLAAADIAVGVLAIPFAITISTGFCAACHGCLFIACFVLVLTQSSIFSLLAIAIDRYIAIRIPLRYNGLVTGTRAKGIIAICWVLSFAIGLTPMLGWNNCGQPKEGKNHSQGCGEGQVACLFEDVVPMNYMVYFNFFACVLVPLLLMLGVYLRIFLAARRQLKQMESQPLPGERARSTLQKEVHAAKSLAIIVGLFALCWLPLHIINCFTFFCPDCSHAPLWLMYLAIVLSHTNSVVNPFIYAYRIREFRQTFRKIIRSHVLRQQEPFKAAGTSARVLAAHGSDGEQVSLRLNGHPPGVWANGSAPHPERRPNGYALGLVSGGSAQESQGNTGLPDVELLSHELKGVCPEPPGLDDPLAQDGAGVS

`CS(=O)(=O)N(c1nc2ccccc2n2c(=O)n(-c3ccccc3)nc12)S(C)(=O)=O`: the Activity in experiment [1] worked out at 36%; in experiment [4], 56%; in experiment [6], 5%; in experiment [9] it was 9.3 min; in experiment [13], 9.3 min; in experiment [15], 32%. In addition, the outcome in experiment [2], in experiment [7] and in experiment [14] was inactive. The Ki was 5.5 nM in experiment [3], 132 nM in [5] and 36 nM in experiment [11]. Moreover, the result in experiment [8] and in [10] was Active. The EC50 in experiment [12] is 12 nM.

Usually Ki stands for a measure of affinity in units of concentration, obtained from inhibition or displacement. The EC50 is the concentration at which the effect is half-maximal.
